Values after ≈ are worked out from the molar mass of the structure shown. Active and inactive are the calls of the source. No cut-off for these calls is given here.
Key:
Aspergillus sp. [1] = assay: Antifungal activity against Aspergillus sp. at 100 units after 48 hrs by cup plate method; assay type: functional
Pseudomonas aeruginosa [2] = assay: Antibacterial activity against Pseudomonas aeruginosa at 100 units after 18 hrs by cup plate method; assay type: functional, organism-based
[3] = system: Staphylococcus epidermidis; assay: Antibacterial activity against Staphylococcus epidermidis at 100 units after 18 hrs by cup plate method; assay type: functional, organism-based
Bacillus subtilis [4] = assay: Antibacterial activity against Bacillus subtilis at 100 units after 18 hrs by cup plate method; assay type: functional, organism-based
Aspergillus niger [5] = assay: Antifungal activity against Aspergillus niger at 100 units after 48 hrs by cup plate method; assay type: functional
Staphylococcus aureus [6] = assay: Antibacterial activity against Staphylococcus aureus at 100 units after 18 hrs by cup plate method; assay type: functional, organism-based
Candida albicans [7] = assay: Antifungal activity against Candida albicans MTCC 227 at 100 units after 48 hrs by cup plate method; assay type: functional
Klebsiella pneumoniae [8] = assay: Antibacterial activity against Klebsiella pneumoniae at 100 units after 18 hrs by cup plate method; assay type: functional, organism-based
Escherichia coli [9] = assay: Antibacterial activity against Escherichia coli at 100 units after 18 hrs by cup plate method; assay type: functional, organism-based
Aspergillus niger [10] = assay: Antifungal activity against Aspergillus niger at 100 ug/ml after 48 hrs by cup plate method; assay type: functional
Method in brief: (§1)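 Agar well (cup plate) diffusion on potato dextrose agar 39 g/L, with compounds dissolved in DMSO. Plates were incubated at 28 ± 2 °C for 48 h and inhibition zones measured to the nearest mm. Three replicates per treatment. Amphotericin B positive control; solvent control included.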

[11] = system: Staphylococcus epidermidis; assay: Antibacterial activity against Staphylococcus epidermidis at 100 ug/ml after 18 hrs by cup plate method; assay type: functional; conditions: read-out: DIZ
Method in brief: (§2)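 Agar well diffusion on Mueller-Hinton agar. Inoculum was adjusted to a 0.5 McFarland standard (about […] × 10⁸ CFU/mL) and swabbed over the plate three times, rotating about 60° each time, then the rim was swabbed. Compounds in DMSO went into duplicate 6 mm wells. Plates were incubated at 37 °C for 18 h and inhibition zone diameter read to the nearest mm. DMSO negative control; streptomycin and ciprofloxacin positive controls.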

Klebsiella pneumoniae [12] = assay: Antibacterial activity against Klebsiella pneumoniae at 75 ug/ml after 18 hrs by cup plate method; assay type: functional; conditions: read-out: DIZ; method in brief: as §2
Klebsiella pneumoniae [13] = assay: Antibacterial activity against Klebsiella pneumoniae at 50 ug/ml after 18 hrs by cup plate method; assay type: functional; conditions: read-out: DIZ; method in brief: as §2
[14] = system: Staphylococcus epidermidis; assay: Antibacterial activity against Staphylococcus epidermidis at 75 ug/ml after 18 hrs by cup plate method; assay type: functional; conditions: read-out: DIZ; method in brief: as §2
Bacillus subtilis [15] = assay: Antibacterial activity against Bacillus subtilis at 10 ug/ml after 18 hrs by cup plate method; assay type: functional; method in brief: as §2
Bacillus subtilis [16] = assay: Antibacterial activity against Bacillus subtilis at 100 ug/ml after 18 hrs by cup plate method; assay type: functional; conditions: read-out: DIZ; method in brief: as §2
Staphylococcus aureus [17] = assay: Antibacterial activity against Staphylococcus aureus at 25 ug/ml after 18 hrs by cup plate method; assay type: functional; conditions: read-out: DIZ; method in brief: as §2
Bacillus subtilis [18] = assay: Antibacterial activity against Bacillus subtilis at 75 ug/ml after 18 hrs by cup plate method; assay type: functional; conditions: read-out: DIZ; method in brief: as §2
Aspergillus niger [19] = assay: Antifungal activity against Aspergillus niger at 50 ug/ml after 48 hrs by cup plate method; assay type: functional, organism-based; method in brief: as §1
Bacillus subtilis [20] = assay: Antibacterial activity against Bacillus subtilis at 50 ug/ml after 18 hrs by cup plate method; assay type: functional; conditions: read-out: DIZ; method in brief: as §2
[21] = system: Staphylococcus epidermidis; assay: Antibacterial activity against Staphylococcus epidermidis at 25 ug/ml after 18 hrs by cup plate method; assay type: functional; conditions: read-out: DIZ; method in brief: as §2
Bacillus subtilis [22] = assay: Antibacterial activity against Bacillus subtilis at 25 ug/ml after 18 hrs by cup plate method; assay type: functional; conditions: read-out: DIZ; method in brief: as §2
Klebsiella pneumoniae [23] = assay: Antibacterial activity against Klebsiella pneumoniae at 10 ug/ml after 18 hrs by cup plate method; assay type: functional; conditions: read-out: DIZ; method in brief: as §2
Escherichia coli [24] = assay: Antibacterial activity against Escherichia coli at 25 ug/ml after 18 hrs by cup plate method; assay type: functional; conditions: read-out: DIZ; method in brief: as §2
Candida albicans [25] = assay: Antifungal activity against Candida albicans MTCC 227 at 25 ug/ml after 48 hrs by cup plate method; assay type: functional
Method in brief: (§3)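 Agar well (cup plate) diffusion on potato dextrose agar 39 g/L. Compounds dissolved in DMSO and loaded into 6 mm wells. Incubated at 28 ± 2 °C for 48 h. Inhibition zone diameter measured to the nearest millimetre, three replicates per treatment. DMSO solvent as negative control, amphotericin B as positive control.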

Staphylococcus aureus [26] = assay: Antibacterial activity against Staphylococcus aureus at 100 ug/ml after 18 hrs by cup plate method; assay type: functional; conditions: read-out: DIZ; method in brief: as §2
Escherichia coli [27] = assay: Antibacterial activity against Escherichia coli at 10 ug/ml after 18 hrs by cup plate method; assay type: functional; conditions: read-out: DIZ; method in brief: as §2
Staphylococcus aureus [28] = assay: Antibacterial activity against Staphylococcus aureus at 75 ug/ml after 18 hrs by cup plate method; assay type: functional; conditions: read-out: DIZ; method in brief: as §2
Pseudomonas aeruginosa [29] = assay: Antibacterial activity against Pseudomonas aeruginosa at 75 ug/ml after 18 hrs by cup plate method; assay type: functional; conditions: read-out: DIZ; method in brief: as §2
[30] = system: Mycobacterium tuberculosis; assay: Antimycobacterial activity against Mycobacterium tuberculosis H37Rv after 3 to 4 weeks by broth microdilution assay; assay type: functional
Method in brief: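 MIC by broth microdilution on compounds active in a single-concentration primary screen. Plates incubated 3–4 weeks at 37 °C in a CO₂ incubator. Wells read visually for absence of growth turbidity.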

Staphylococcus aureus [31] = assay: Antibacterial activity against Staphylococcus aureus at 50 ug/ml after 18 hrs by cup plate method; assay type: functional; conditions: read-out: DIZ; method in brief: as §2
Escherichia coli [32] = assay: Antibacterial activity against Escherichia coli at 50 ug/ml after 18 hrs by cup plate method; assay type: functional; conditions: read-out: DIZ; method in brief: as §2
Pseudomonas aeruginosa [33] = assay: Antibacterial activity against Pseudomonas aeruginosa at 100 ug/ml after 18 hrs by cup plate method; assay type: functional; conditions: read-out: DIZ; method in brief: as §2
Klebsiella pneumoniae [34] = assay: Antibacterial activity against Klebsiella pneumoniae at 25 ug/ml after 18 hrs by cup plate method; assay type: functional; conditions: read-out: DIZ; method in brief: as §2
Candida albicans [35] = assay: Antifungal activity against Candida albicans MTCC 227 at 50 ug/ml after 48 hrs by cup plate method; assay type: functional; method in brief: as §3
Candida albicans [36] = assay: Antifungal activity against Candida albicans MTCC 227 at 75 ug/ml after 48 hrs by cup plate method; assay type: functional; method in brief: as §3
Aspergillus sp. [37] = assay: Antifungal activity against Aspergillus sp. at 100 ug/ml after 48 hrs by cup plate method; assay type: functional; method in brief: as §1
Pseudomonas aeruginosa [38] = assay: Antibacterial activity against Pseudomonas aeruginosa at 10 ug/ml after 18 hrs by cup plate method; assay type: functional; method in brief: as §2
Aspergillus sp. [39] = assay: Antifungal activity against Aspergillus sp. at 75 ug/ml after 48 hrs by cup plate method; assay type: functional; method in brief: as §1
Aspergillus niger [40] = assay: Antifungal activity against Aspergillus niger at 25 ug/ml after 48 hrs by cup plate method; assay type: functional, organism-based; method in brief: as §1
[41] = system: Staphylococcus epidermidis; assay: Antibacterial activity against Staphylococcus epidermidis at 50 ug/ml after 18 hrs by cup plate method; assay type: functional; conditions: read-out: DIZ; method in brief: as §2
Aspergillus niger [42] = assay: Antifungal activity against Aspergillus niger at 75 ug/ml after 48 hrs by cup plate method; assay type: functional; method in brief: as §1
Pseudomonas aeruginosa [43] = assay: Antibacterial activity against Pseudomonas aeruginosa at 25 ug/ml after 18 hrs by cup plate method; assay type: functional; conditions: read-out: DIZ; method in brief: as §2
Aspergillus sp. [44] = assay: Antifungal activity against Aspergillus sp. at 50 ug/ml after 48 hrs by cup plate method; assay type: functional; method in brief: as §1
Klebsiella pneumoniae [45] = assay: Antibacterial activity against Klebsiella pneumoniae at 100 ug/ml after 18 hrs by cup plate method; assay type: functional; conditions: read-out: DIZ; method in brief: as §2
Escherichia coli [46] = assay: Antibacterial activity against Escherichia coli at 75 ug/ml after 18 hrs by cup plate method; assay type: functional; conditions: read-out: DIZ; method in brief: as §2
Pseudomonas aeruginosa [47] = assay: Antibacterial activity against Pseudomonas aeruginosa at 50 ug/ml after 18 hrs by cup plate method; assay type: functional; conditions: read-out: DIZ; method in brief: as §2
Staphylococcus aureus [48] = assay: Antibacterial activity against Staphylococcus aureus at 10 ug/ml after 18 hrs by cup plate method; assay type: functional; conditions: read-out: DIZ; method in brief: as §2
Escherichia coli [49] = assay: Antibacterial activity against Escherichia coli at 100 ug/ml after 18 hrs by cup plate method; assay type: functional; conditions: read-out: DIZ; method in brief: as §2
[50] = system: Staphylococcus epidermidis; assay: Antibacterial activity against Staphylococcus epidermidis at 10 ug/ml after 18 hrs by cup plate method; assay type: functional; conditions: read-out: DIZ; method in brief: as §2
Candida albicans [51] = assay: Antifungal activity against Candida albicans MTCC 227 at 100 ug/ml after 48 hrs by cup plate method; assay type: functional; conditions: MTCC 227, 48 h, read-out: IZ; method in brief: as §1
Aspergillus sp. [52] = assay: Antifungal activity against Aspergillus sp. at 25 ug/ml after 48 hrs by cup plate method; assay type: functional; method in brief: as §1

C[C@@H]1[C@H](O)[C@@H](C)/C=C/C=C/C=C/C=C/C=C/C=C/C=C/[C@H](O[C@@H]2O[C@H](C)[C@@H](O)[C@H](N)[C@@H]2O)C[C@@H]2O[C@](O)(C[C@@H](O)C[C@@H](O)[C@H](O)CC[C@@H](O)C[C@@H](O)CC(=O)O[C@H]1C)C[C@H](O)[C@H]2C(=O)O [AMPHOTERICIN B]
inhibition zone (IZ) (Aspergillus sp. [1]): 14 mm | diameter of the inhibition zone (DIZ) (Pseudomonas aeruginosa [2]): inactive | diameter of the inhibition zone (DIZ) [3]: inactive | diameter of the inhibition zone (DIZ) (Bacillus subtilis [4]): inactive | inhibition zone (IZ) (Aspergillus niger [5]): 23 mm | diameter of the inhibition zone (DIZ) (Staphylococcus aureus [6]): inactive | inhibition zone (IZ) (Candida albicans [7]): 14 mm | diameter of the inhibition zone (DIZ) (Klebsiella pneumoniae [8]): inactive | diameter of the inhibition zone (DIZ) (Escherichia coli [9]): inactive

CCN1C(N2CCN(Cc3ccc([N+](=O)[O-])o3)CC2)=NS(=O)(=O)c2ccccc21
inhibition zone (IZ) (Aspergillus niger [10]): inactive | zone of inhibition at 100 µg/mL [11]: 24 mm | zone of inhibition at 75 µg/mL (Klebsiella pneumoniae [12]): 20 mm | zone of inhibition at 50 µg/mL (Klebsiella pneumoniae [13]): 11 mm | zone of inhibition at 75 µg/mL [14]: 15 mm | diameter of the inhibition zone (DIZ) (Bacillus subtilis [15]): inactive | zone of inhibition at 100 µg/mL (Bacillus subtilis [16]): 23 mm | zone of inhibition at 25 µg/mL (Staphylococcus aureus [17]): 16 mm | zone of inhibition at 75 µg/mL (Bacillus subtilis [18]): 19 mm | inhibition zone (IZ) (Aspergillus niger [19]): inactive | zone of inhibition at 50 µg/mL (Bacillus subtilis [20]): 17 mm | zone of inhibition at 25 µg/mL [21]: 12 mm | zone of inhibition at 25 µg/mL (Bacillus subtilis [22]): 11 mm | zone of inhibition at 10 µg/mL (Klebsiella pneumoniae [23]): 10 mm | zone of inhibition at 25 µg/mL (Escherichia coli [24]): 20 mm | inhibition zone (IZ) (Candida albicans [25]): inactive | zone of inhibition at 100 µg/mL (Staphylococcus aureus [26]): 10 mm | zone of inhibition at 10 µg/mL (Escherichia coli [27]): 12 mm | zone of inhibition at 75 µg/mL (Staphylococcus aureus [28]): 21 mm | zone of inhibition at 75 µg/mL (Pseudomonas aeruginosa [29]): 22 mm | MIC [30]: 2.81 mg/L (≈ 6.7 µM) | zone of inhibition at 50 µg/mL (Staphylococcus aureus [31]): 16 mm | zone of inhibition at 50 µg/mL (Escherichia coli [32]): 16 mm | zone of inhibition at 100 µg/mL (Pseudomonas aeruginosa [33]): 16 mm | zone of inhibition at 25 µg/mL (Klebsiella pneumoniae [34]): 15 mm | inhibition zone (IZ) (Candida albicans [35]): inactive | inhibition zone (IZ) (Candida albicans [36]): inactive | inhibition zone (IZ) (Aspergillus sp. [37]): inactive | diameter of the inhibition zone (DIZ) (Pseudomonas aeruginosa [38]): inactive | inhibition zone (IZ) (Aspergillus sp. [39]): inactive | inhibition zone (IZ) (Aspergillus niger [40]): inactive | zone of inhibition at 50 µg/mL [41]: 12 mm | inhibition zone (IZ) (Aspergillus niger [42]): inactive | zone of inhibition at 25 µg/mL (Pseudomonas aeruginosa [43]): 16 mm | inhibition zone (IZ) (Aspergillus sp. [44]): inactive | zone of inhibition at 100 µg/mL (Klebsiella pneumoniae [45]): 19 mm | zone of inhibition at 75 µg/mL (Escherichia coli [46]): 29 mm | zone of inhibition at 50 µg/mL (Pseudomonas aeruginosa [47]): 10 mm | zone of inhibition at 10 µg/mL (Staphylococcus aureus [48]): 13 mm | zone of inhibition at 100 µg/mL (Escherichia coli [49]): 30 mm | zone of inhibition at 10 µg/mL [50]: 9 mm | zone of inhibition at 100 µg/mL (Candida albicans [51]): 10 mm | inhibition zone (IZ) (Aspergillus sp. [52]): inactive
